# Bioassay records as filed in PubChem.
# Only some compounds are listed: those with a hit (about 3% of all), similar ones and a draw of the others.
# MC4R barr agon: MC4R agonists recruiting beta-arrestin, primary screen, cell-based, luminescence, agonist arm of biased-ligand search; U2OS MC4R beta-arrestin complementation; percent of melanotan II response, DMSO zero; Melanocortin receptor 4 (Homo sapiens), P32245; activation, % at 8.9 µM; actives 0.98% (n = 360,000);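 active = activation above a per-plate cutoff, the mean activation of sample wells on that plate plus 3 SD, cut at about 8% in these data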
# Target sequence (P32245 whole entry, looked up): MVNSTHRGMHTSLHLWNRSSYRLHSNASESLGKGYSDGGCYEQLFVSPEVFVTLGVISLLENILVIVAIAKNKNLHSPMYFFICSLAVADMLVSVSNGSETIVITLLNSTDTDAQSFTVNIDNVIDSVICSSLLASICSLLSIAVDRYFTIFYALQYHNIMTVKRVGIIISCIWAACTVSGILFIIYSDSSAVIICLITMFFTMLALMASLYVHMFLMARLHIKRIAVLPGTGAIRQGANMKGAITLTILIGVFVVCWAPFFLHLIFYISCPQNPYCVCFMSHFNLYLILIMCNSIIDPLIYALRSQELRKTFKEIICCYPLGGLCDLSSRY
# PfG6PD inh: PfG6PD enzyme inhibitors, primary screen, biochemical, fluorescence intensity, uHTS. PfGluPho enzyme, NADPH resazurin-diaphorase fluorescence. inhibition, % at 20 µM. actives 0.78% (n = 350,000);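 active = inhibition reaching at least a set limit at 20 µM in the primary screen, cut at about 59% in these data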;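 note: 0% = DMSO wells with substrate and 100% = DMSO wells lacking glucose-6-phosphate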
# Beta2AR agonist: beta2AR agonists driving receptor internalization, primary screen, cell-based, FAP fluorogen, flow cytometry; Am2.2-beta2AR cells; response, % (test concentration not listed); actives 0.43% (n = 340,000);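 active = response above a set limit, near 3 SD of response in nonfluorescent compounds, cut at about 42% in these data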
# MC4R antag cAMP: MC4R antagonists of cAMP signaling, primary screen, cell-based, TR-FRET, antagonist arm of biased-ligand search. Melanocortin receptor 4 (Homo sapiens), P32245. MC4R-expressing cells, MTII-stimulated cAMP, LANCE TR-FRET. inhibition, % at 6.5 µM. actives 0.48% (n = 360,000). AID 540295, 2011;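 active = inhibition above its plate's cutoff, the mean of tested wells on that plate plus 3 SD, cut at about 29% in these data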;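 note: 0% = Melanotan II alone and 100% = Melanotan II plus saturating MCL0020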
#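 Assay system: U2OS-MC4R stable cell line; Also added: Melanotan II; Technique: Eu-cAMP/anti-cAMP TR-FRET, emission 671 nm; Times: 30-min compound, 1-h challenge, 1-h detection, room temperature.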
# ABHD5 PLIN5 PPI: ABHD5-PLIN5 interaction inhibitors, primary screen, cell lysate, split luciferase complementation, luminescence; Split G. princeps luciferase complementation, 4 h; inhibition, % at 4 µM; actives 0.78% (n = 360,000); AID 602281, 2012;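 active = inhibition above the mean inhibition across every tested compound plus 3 SD, cut at about 22% in these data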;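 note: 0% = DMSO only wells and the 100% control is not disclosed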
# An asterisk follows results filed as active; / = no result shown.
SMILES,MC4R barr agon,PfG6PD inh,Beta2AR agonist,MC4R antag cAMP,ABHD5 PLIN5 PPI
COc1cc(C(=O)ON=C2C(C)=CC(=O)C=C2C)cc(OC)c1OC,-2.8,50.0,-1.3,4.2,0.1
Cc1cc(-c2nnc(SCCC(=O)Nc3ccccc3)o2)no1,-1.9,3.0,3.9,5.9,-0.2
O=C(Nc1nc(-c2ccco2)c(-c2ccco2)s1)c1c(F)cccc1Cl,-2.1,-4.0,-2.9,6.4,33.4*
CN1C/C(=C/c2ccncc2)C(=O)/C(=C/c2ccncc2)C1,0.4,-4.9,6.7,4.1,1.1
COc1ccc2c(c1)C(=O)C(=O)N2CC1COc2ccccc2O1 (centres undefined),-2.3,53.0,22.5,-23.6,18.6
O=C(Nc1ccc(Cl)c(C(F)(F)F)c1)c1ccncc1,1.3,-2.9,7.3,3.9,0.2
O=C(Nc1cccc(C(=O)Nc2ccc(F)cc2F)c1)c1ccccc1,0.3,-12.0,5.9,20.8,6.2
COc1ccc(N=Cc2c(O)c3ccccc3n2C(C)=O)cc1,-0.6,28.9,5.8,13.9,-12.8
Clc1cc(Br)ccc1OCCCNCc1ccccc1,8.8*,8.7,9.7,3.4,22.1*
O=C(c1ccc(COc2ccc(Cl)cc2)o1)N1N=C(C(F)F)CC1(O)C(F)F (centres undefined),8.7*,9.2,12.2,-5.0,-5.0
O=C(C(=O)N1CCN(c2cccc(Cl)c2)CC1)c1c[nH]c2ccccc12,8.5*,-13.0,7.0,1.1,2.5
Cc1ccc2c(c1)N(CC(=O)Nc1ccccc1F)C(=O)C(C)O2 (centres undefined),1.2,-10.4,-0.3,15.5,-4.9
COc1cccc(CN2CCNC(=O)C2CC(=O)N2CCCCO2)c1OC (centres undefined),-1.0,10.9,-3.9,10.6,-5.2
Cc1cccc(NC(=O)CCSc2ccccc2)c1C,8.7*,1.5,9.6,8.1,7.4
Cc1nn(-c2ccccc2)c(C)c1/C=N/NC(=O)c1cc(-c2cccc3ccccc23)n[nH]1,-2.4,9.6,-1.8,21.7,-8.5
Oc1cc(-c2ccccc2)c2ccccc2c1,3.9,101.3*,2.7,9.5,-38.1
CCCCC(=O)Nc1nnc(S(=O)(=O)N(CC)c2ccc(OC)cc2)s1,3.0,-16.5,-1.1,0.2,-9.2
CC1CCCN(C(=O)C2CCN(S(=O)(=O)c3ccccc3)CC2)C1 (centres undefined),-2.0,2.9,-0.6,6.3,1.1
COc1ccc(/C=N/NC(=O)c2ccco2)cc1Cn1nc(C)cc1C,-1.6,2.3,-16.1,12.1,-4.5
Cc1cc(NC(=O)C(C)SCC(=O)N(C)CC(=O)Nc2ccc(F)cc2)no1 (centres undefined),1.8,8.9,-7.1,4.1,23.1*
C=CCN1C(=O)/C(=C/c2ccsc2)SC1=S,2.3,-18.3,43.7*,-4.2,-0.9
CCN1CCN(c2cc(N3CCN(C(=O)c4ccco4)CC3)c3c4c(onc24)-c2ccccc2C3=O)CC1,-4.0,67.9*,12.7,-9.1,13.4
COc1ccc2cc(CN(Cc3ccco3)C(c3nnnn3C3CCCCC3)C(C)C)c(=O)[nH]c2c1 (centres undefined),1.6,4.9,16.3,-3.1,22.5*
Cc1nc2sc(C(=O)Nc3ccccc3)c(N)c2c(C)c1[N+](=O)[O-],9.3*,18.1,-3.0,-9.0,-5.3
CC(C)(C)OC(=O)N1CCC(NC(=O)c2[nH]cnc2C(=O)Nc2ccccc2F)CC1,8.3*,24.7,/,8.0,-2.7
SMILES,MC4R barr agon,PfG6PD inh,Beta2AR agonist,MC4R antag cAMP,ABHD5 PLIN5 PPI
CCOC(=O)N1CCN(CCC(=O)Nc2cc(C)ccc2C)CC1,-2.2,-1.2,-1.4,9.4,-2.8
O=[N+]([O-])c1ccc(N/N=C/c2ccc[nH]2)cc1,-4.3,81.0*,8.9,-8.3,9.8
COc1ccc2nc3ccccc3nc2c1NC(=O)c1ccc(Cl)cc1,9.1*,-15.3,-3.9,-0.5,-2.4
Cc1[nH]c2ccccc2c1C(C#N)(C#N)C1C(=O)c2ccccc2C1=O,1.9,122.1*,21.2,22.0,0.5
O=C(COc1ccc(/C=N/NC(=O)c2cc3ccccc3o2)cc1Br)Nc1ccccc1,53.0*,-8.8,-17.7,6.0,4.3
Cc1cc2c(=O)n(Cc3ccco3)c(SCC(=O)c3ccc(Cl)s3)nc2s1,1.6,10.2,52.1*,4.4,4.4
Cc1cc(C(=O)COC(=O)c2cccc(NS(C)(=O)=O)c2)c(C)n1CC1CCCO1 (centres undefined),-2.5,-6.3,-6.5,23.8,-3.2
N=C1/C(=C/c2cccn2Cc2ccc(Cl)cc2)C(=O)N=C2SC=CN12,9.4*,-10.7,-5.2,-10.0,-3.5
Cc1ccc(NC(=O)C23CCC(C)(C(=O)[C@H]2Br)C3(C)C)cc1 (some centres undefined),-1.2,4.3,-2.6,1.8,5.2
O=C1CSC(c2ccc([N+](=O)[O-])cc2)N1c1ccccc1 (centres undefined),-2.5,-1.3,14.1,0.0,1.5
O=C(Cc1cccc2ccccc12)N/N=C/c1ccc(F)cc1,14.8*,10.9,-3.3,1.2,-1.6
CCCC(C)NC(=O)Cc1ccc(S(=O)(=O)N2CCOCC2)s1 (centres undefined),0.3,-11.6,-2.0,8.4,-3.0
CC(NC(=O)C(C)(C)C)C(c1cccs1)N1CCOCC1 (centres undefined),0.5,8.2,-4.4,5.7,-10.4
Cc1cc(C)c2c(=O)n(CC(=O)NCCCN3CCN(c4ccccc4F)CC3)sc2n1,/,98.5*,/,/,/
Cc1cc(C)c(NC(=O)CN(C)C(=O)CCN2C(=O)C3CCCCC3C2=O)c(C)c1 (centres undefined),0.3,-7.8,/,12.1,4.2
CCN(CC)c1ccc(S(=O)(=O)N2CCOCC2)cc1NC(=O)CN1CCN(Cc2ccccc2)CC1,2.6,23.2,12.7,5.0,7.5
Cc1ccc2nc(N(CCCN(C)C)C(=O)c3ccc4c(c3)CCCC4)sc2c1,5.0,20.4,1.7,8.4,22.1*
Cc1cc(-n2c(SCC(=O)NCCC3=CCCCC3)nc3n[nH]c(C)c3c2=N)ccc1Cl,15.4*,1.9,0.6,9.9,9.0
CCc1ccc(NC(=O)C(C)Sc2ccc(S(=O)(=O)N3CCN(C)CC3)cn2)cc1 (centres undefined),-2.1,-4.7,-3.7,4.3,-3.3
N#C/C(=C/c1cccc([N+](=O)[O-])c1)C(=O)Nc1ccccc1O,1.6,1.8,57.4*,-2.6,1.8
Cc1ccc(CNC(=O)Cn2cnc(S(=O)(=O)N3CCC(C)CC3)c2)o1,2.3,-0.9,-25.6,-2.6,22.1*
CCC(C)NS(=O)(=O)c1cc2c3c(c1)CCC(=O)N3CCC2 (centres undefined),0.0,-10.7,3.2,0.5,4.3
